These results are taken from publication PMC3235361 (Biochemistry, 2011).

Test [1] relates to differentiated PC-12 cells. In words: Neuroprotection against Aβ42, MTT assay, differentiated PC-12 cells. The class given is cell-based. The conditions noted are these: both isomers to a similar extent, data not shown.
Test [2] deals with rat primary cortical or hippocampal neurons. The test is described as follows: Toxicity compared with WT Aβ across MTT and LDH assays, rat primary neurons. The class given is cell-based. To be noted: 10 μM, 48 h. The gist of the method: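 E18 rat cortical or hippocampal neurons on poly-D-lysine in DMEM/10% FBS; 5 μM cytosine arabinoside from 24 h; treated at day 6. HFIP-treated peptide films dissolved in 60 mM NaOH, diluted in medium (final NaOH ≤6 mM), sonicated; 10 μM final, 48 h. MTT: 4 h at 37°C, stop overnight, OD; 3 experiments. LDH release: 6 experiments. 6 wells/point; normalized to NaOH-medium control; ANOVA/Tukey.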
In general terms: Tetrazolium assays rely on reduction of a dye to a coloured formazan, in cell work by metabolically active cells.

For `CC(=O)N[C@H](CC[S+](C)[O-])C(=O)O` (stereo partly drawn) [Ac-D-Met(O)], the “protection against Aβ-induced toxicity, MTT (in words)” value in test [1] was “significantly protected”.

For the compound `CC(=O)N[C@@H](CC[S+](C)[O-])C(=O)O` (stereo partly drawn) [Ac-L-Met(O)], in test [1], the “protection against Aβ-induced toxicity, MTT (in words)” value is “significantly protected”. In the case of [Met(O)^35]Aβ42 [Aβ42-Met(O)], in test [2], the “toxicity compared with the WT Aβ form (in words)” value is “significantly less toxic”.
